Shown are actives, neighbours in structure and some others; about 1.9% of the full set was active somewhere.
NadD block: blocks S. aureus nicotinate mononucleotide adenylyltransferase; actives 0.78% (n = 360,000); AID 602399; inhibition, % at 20 µM; purified NadD enzyme, colorimetric absorbance read-out; in the data active = inhibition above about 26%
IMP-1 inh-1: inhibitors of Pseudomonas aeruginosa IMP-1 metallo-beta-lactamase; purified IMP-1, nitrocefin hydrolysis, epi-absorbance fluorescence; inhibition, % at 5.6 µM; actives 0.45% (n = 290,000); AID 1556;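 active = inhibition above the mean plus 3 SD of all compounds in the same screening run, cut at about 4.5% in these data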
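Assay system: purified recombinant IMP-1 beta-lactamase. Input: IMP-1 0.2 nM before substrate addition. Buffer or medium: Zinc- and detergent-supplemented HEPES buffer, pH 7.1. Schedule: 25 °C, 15 min preincubation, 25 min reaction. Signal: Epi-absorbance fluorescence, 480 nm excitation, 530 nm emission. Evaluation: percent inhibition from optical density relative to buffer-blank wells.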
VIM-2 inh: blocks Pseudomonas aeruginosa VIM-2 metallo-beta-lactamase; inhibition, % at 5.6 µM; purified VIM-2, nitrocefin hydrolysis, epi-absorbance fluorescence; actives 0.89% (n = 290,000); AID 1527;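 active = inhibition above the mean of all tested compounds plus 3 SD, cutoff set per screening run, cut at about 7.5% in these data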;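 also: red hydrolysis product quenches plate fluorescence so inhibitors raise well fluorescence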
HCV core dimer: blocks dimerization of HCV core protein | TR-FRET GST/Flag-core106 dimerization, 1536-well | inhibition, % at 5 µM | actives 0.33% (n = 300,000);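 active = inhibition above the mean of all tested compounds plus 3 SD, set per screening campaign, cut at about 45% in these data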
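Assay system: Tagged HCV core106 pair (GST and Flag) | Buffer or medium: KF-containing HEPES buffer, pH 7.45, DTT, CHAPS, BSA | Also added: Eu donor and XL665 acceptor anti-tag antibodies | Dosing: One concentration, 5 µM, in 0.5% DMSO | Timing: 4 h at 22.5 °C | Technique: TR-FRET 671 and 617 nm emission | Repeats: Singlicate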
IMP-1 inh-2: IMP-1 inhibition, counter-screen for VIM-2 inhibitors; inhibition, % at 5.6 µM; 1,300 tested, under 10 active; purified IMP-1, nitrocefin hydrolysis, epi-absorbance fluorescence; shares compounds with VIM-2 inh; AID 1856; call rule not given here
VIM-2 FRET ctr: counter-screen for VIM-2 inhibitors: epi-absorbance artifacts via FRET; shares compounds with VIM-2 inh; purified VIM-2, CCF2 FRET substrate hydrolysis; inhibition, % at 5.6 µM; actives 23% (n = 1,300);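 active = inhibition above the mean of all tested compounds plus 3 SD, cut at about 19% in these data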
TEM-1 counter-1: TEM-1 inhibition, counter-screen for VIM-2 inhibitors; inhibition, % at 5.6 µM; actives 3% (n = 1,300); shares compounds with VIM-2 inh; Purified TEM-1, nitrocefin hydrolysis, epi-absorbance fluorescence; AID 1866;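 active = inhibition above that campaign's mean inhibition plus 3 SD, cut at about 0.46% in these data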
Target sequence (P62593 whole entry, looked up): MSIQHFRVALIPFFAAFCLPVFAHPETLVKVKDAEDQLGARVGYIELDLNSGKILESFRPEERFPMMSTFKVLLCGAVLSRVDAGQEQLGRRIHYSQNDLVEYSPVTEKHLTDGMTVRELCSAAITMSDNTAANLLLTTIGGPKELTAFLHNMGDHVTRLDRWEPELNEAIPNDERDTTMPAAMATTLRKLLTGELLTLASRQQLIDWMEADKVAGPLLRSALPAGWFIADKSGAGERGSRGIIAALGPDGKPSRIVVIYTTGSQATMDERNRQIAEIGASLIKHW
VIM-2 inh conf: confirmation of P. aeruginosa VIM-2 metallo-beta-lactamase inhibitors. shares compounds with VIM-2 inh. actives 96% (n = 1,300). inhibition, % at 5.6 µM. purified VIM-2, nitrocefin hydrolysis, epi-absorbance;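 active = inhibition of the VIM-2 beta-lactamase enzyme above about 11% from the earlier first-round screen, limit read from the data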
VIM-2 inh confirm: VIM-2 inhibition, confirmation assay; inhibition, % at 5.6 µM; purified VIM-2 enzyme, nitrocefin absorbance; actives 73% (n = 200); shares compounds with IMP-1 inh-1; in the data active = inhibition above about 8%
TEM-1 counter-2: blocks E. coli TEM-1 beta-lactamase, VIM-2 IMP-1 counter-screen; shares compounds with IMP-1 inh-1; nitrocefin absorbance inhibition; inhibition, % at 5.6 µM; actives 50% (n = 200); AID 2184; in the data active = inhibition above about 0.66%
IMP-1 confirm: confirmation of P. aeruginosa IMP-1 metallo-beta-lactamase inhibitors. shares compounds with IMP-1 inh-1. purified IMP-1 enzyme, absorbance substrate hydrolysis. inhibition, % at 5.6 µM. actives 60% (n = 200). AID 2189; in the data active = inhibition above about 4.9%
NadD inh conf: NadD (S. aureus) inhibition, single concentration confirmation | inhibition, % at 20 µM | purified S. aureus NadD, colorimetric enzyme assay | actives 13% (n = 2,000) | shares compounds with NadD block; in the data active = inhibition mostly above about 42%, no sharp cut-off; inactive = mostly below about 42%
Each line names hits and unclear results; the compound was inactive in the other large screens (follow-up assays come after a bar, where shown).

Cc1nc2ccc(NC(=O)N3CCCCC3)cc2nc1C	none
CCN(CC)c1ccc(/C=C/C(=O)c2ccc(Br)cc2)cc1	IMP-1 inh-1 8.0, VIM-2 inh 14 | VIM-2 inh confirm 33 | TEM-1 counter-2 48 | IMP-1 confirm 31
O=C(CNc1ccc2ccccc2c1)N/N=C/c1cc2ccccc2nc1Cl	NadD block 40, VIM-2 inh 22 | IMP-1 inh-2 inactive | VIM-2 FRET ctr inactive | TEM-1 counter-1 inactive | VIM-2 inh conf 34 | NadD inh conf inactive
C=CCN(C(=O)c1ccc(Cl)cc1)c1ccccc1C(=O)NCC(=O)O	none
COc1ccc(N=C2O/C(=C/c3sc(=S)n(CC4CCCO4)c3O)N=C2C#N)cc1 (stereo not drawn)	none
O=C1[C@@H]2Cc3c([nH]c4ccccc34)C(c3cccc([N+](=O)[O-])c3)N2C(=O)CN1C1CCN(Cc2ccccc2)CC1 (stereo partly drawn)	none
O=C1CCN(S(=O)(=O)c2ccc(Cl)cc2)CCN1	none
CC1CCN(C(=O)CSc2nnc(CNC(=O)COc3ccc(Cl)cc3)o2)CC1	IMP-1 inh-1 35 | VIM-2 inh confirm inactive | TEM-1 counter-2 inactive | IMP-1 confirm inactive
COc1ccc(-c2cc(=O)oc3c(C)c(OCC(=O)NCCCn4ccnc4)ccc23)cc1	IMP-1 inh-1 38, VIM-2 inh 19 | VIM-2 inh confirm 26 | TEM-1 counter-2 inactive | IMP-1 confirm 32
CCCCn1c2ccc(F)cc2c2nnc(SCCN3CCOCC3)nc21	none (no result: HCV core dimer)
CN1C(=O)/C(=C\c2ccc(N(C)C)cc2)OC1=S	IMP-1 inh-1 9.5, VIM-2 inh 8.0 (no result: HCV core dimer) | VIM-2 inh confirm 8.3 | TEM-1 counter-2 18 | IMP-1 confirm 6.1
CCCN1C(=O)c2cccc3c(N4CCCCC4)ccc(c23)C1=O	IMP-1 inh-1 24, VIM-2 inh 32 | VIM-2 inh confirm 12 | TEM-1 counter-2 6.5 | IMP-1 confirm 5.5
COc1ccc(OC)c(C2=Nn3c(nnc3-c3ccncc3)SC2)c1	none (no result: IMP-1 inh-1, VIM-2 inh)
COc1cccc(NC(=S)N2CCC(C(=O)c3ccc(F)cc3)CC2)c1	none (no result: IMP-1 inh-1, VIM-2 inh, HCV core dimer)
N#C/C(=C\c1cccs1)C(=O)Nc1nccs1	none
N#CC1=C(N)S[C@H](C(=O)C23CC4CC(CC(C4)C2)C3)[C@H]1c1ccncc1	IMP-1 inh-1 55, VIM-2 inh 22 | VIM-2 inh confirm inactive | TEM-1 counter-2 inactive | IMP-1 confirm 5.8
c1nc(NCCN2CCOCC2)c2sc3nc(N4CCOCC4)c4c(c3c2n1)CCC4	IMP-1 inh-1 7.6, VIM-2 inh 9.5 | VIM-2 inh confirm 16 | TEM-1 counter-2 inactive | IMP-1 confirm inactive
CCCSc1sc(C(=O)OC)c(-c2cccs2)c1C#N	none (no result: NadD block)
COc1ccc(/C(C)=N/NC(=O)c2nnn(-c3nonc3N)c2-c2ccccc2)cc1	IMP-1 inh-1 19, VIM-2 inh 12 | VIM-2 inh confirm 15 | TEM-1 counter-2 inactive | IMP-1 confirm 18
CCN1C(=O)c2cccc3c(N)ccc(c23)C1=O	IMP-1 inh-1 43, VIM-2 inh 48 | VIM-2 inh confirm 45 | TEM-1 counter-2 51 | IMP-1 confirm 35
Cn1c(N)c(C(=O)COC(=O)c2cc(-c3ccco3)nc3ccccc23)c(=O)n(C)c1=O	NadD block 59, VIM-2 inh 14 (no result: HCV core dimer) | IMP-1 inh-2 inactive | VIM-2 FRET ctr inactive | TEM-1 counter-1 inactive | VIM-2 inh conf 37 | NadD inh conf 74
O=S1(=O)CCC(n2nccc2-c2ccccc2)C1 (stereo not drawn)	none
Cc1nn(-c2ccc(F)cc2)c(Cl)c1/C=C(\CC(=O)O)c1nc2ccccc2s1	IMP-1 inh-1 7.9, VIM-2 inh 32 | VIM-2 inh confirm 34 | TEM-1 counter-2 inactive | IMP-1 confirm inactive
CCCC#Cc1cnc2c(c1)C(=O)N([C@H](C)CO)C[C@H](C)[C@@H](CN(C)C(=O)CCN1CCCCC1)O2	none (no result: IMP-1 inh-1, VIM-2 inh, HCV core dimer)
CCCCNc1ccc2c3c(cccc13)C(=O)N(CCCC)C2=O	IMP-1 inh-1 12, VIM-2 inh 15 (no result: HCV core dimer) | VIM-2 inh confirm 22 | TEM-1 counter-2 63 | IMP-1 confirm 18
CCOC(=O)N1CCC(N(CCN(C)C)C(=S)Nc2ccc(OCC)cc2)CC1	none (no result: NadD block)
Cc1nn(C)c(C)c1N1C(=O)c2cccc3c(N)ccc(c23)C1=O	IMP-1 inh-1 35, VIM-2 inh 31 | VIM-2 inh confirm 42 | TEM-1 counter-2 55 | IMP-1 confirm 38
CC(C)C(CCN1C(=O)c2ccccc2C1=O)c1ccco1 (stereo not drawn)	IMP-1 inh-1 7.3, VIM-2 inh 15 | VIM-2 inh confirm 33 | TEM-1 counter-2 inactive | IMP-1 confirm 19
CN(/N=C/c1ccc(N(C)C)cc1)C1=NS(=O)(=O)c2ccccc21	IMP-1 inh-1 24, VIM-2 inh 52 | VIM-2 inh confirm 29 | TEM-1 counter-2 14 | IMP-1 confirm 24
CCOc1ccc(-c2cc(C(=O)NCCCn3ccnc3)c3cc(Br)ccc3n2)cc1	IMP-1 inh-1 33, VIM-2 inh 17 | VIM-2 inh confirm 21 | TEM-1 counter-2 inactive | IMP-1 confirm 41
Cc1nn(-c2ccccc2)c(Cl)c1/C=C(\CC(=O)O)c1nc2ccccc2s1	IMP-1 inh-1 8.4, VIM-2 inh 24 | VIM-2 inh confirm 37 | TEM-1 counter-2 inactive | IMP-1 confirm 5.5
CC(=O)Nc1ccc(S(=O)(=O)NCc2ccc3c(c2)cc(C)n3C)cc1	none
COc1ccc(CNC(=O)c2cc3c(=O)[nH]c4ccccc4c3n2C)cc1	none
CC12CCC3C(CCC4CC(O)CCC43C)C1CC(O)C2 (stereo not drawn)	none (no result: IMP-1 inh-1, VIM-2 inh, HCV core dimer)
Cc1ccc(N2CC(C(=O)Nc3nnc(SCC(=O)NCC4CCCO4)s3)CC2=O)cc1C (stereo not drawn)	none
O=C(O)c1ccc(S(=O)(=O)N2CCCC2)cc1	none

High-throughput results deposited in PubChem by several laboratories.
